Experimental data reported in ChEMBL document CHEMBL4371058, “Design, synthesis and characterization of novel N-heterocyclic-1-benzyl-1H-benzo[d]imidazole-2-amines as selective TRPC5 inhibitors leading to the identification of the selective compound, AC1903” (Bioorg Med Chem Lett, 2019).

Key:
[1] = target: T1, Short transient receptor potential channel 5 (Mus musculus) (UniProt Q9QX29); test: Inhibition of mouse TRPC5 expressed in Flp-In-T-Rex-HEK293 cells assessed as reduction in […]-induced channel current at 3 uM by automated patch clamp method relative to control; format: cell-based
T1 sequence (whole entry): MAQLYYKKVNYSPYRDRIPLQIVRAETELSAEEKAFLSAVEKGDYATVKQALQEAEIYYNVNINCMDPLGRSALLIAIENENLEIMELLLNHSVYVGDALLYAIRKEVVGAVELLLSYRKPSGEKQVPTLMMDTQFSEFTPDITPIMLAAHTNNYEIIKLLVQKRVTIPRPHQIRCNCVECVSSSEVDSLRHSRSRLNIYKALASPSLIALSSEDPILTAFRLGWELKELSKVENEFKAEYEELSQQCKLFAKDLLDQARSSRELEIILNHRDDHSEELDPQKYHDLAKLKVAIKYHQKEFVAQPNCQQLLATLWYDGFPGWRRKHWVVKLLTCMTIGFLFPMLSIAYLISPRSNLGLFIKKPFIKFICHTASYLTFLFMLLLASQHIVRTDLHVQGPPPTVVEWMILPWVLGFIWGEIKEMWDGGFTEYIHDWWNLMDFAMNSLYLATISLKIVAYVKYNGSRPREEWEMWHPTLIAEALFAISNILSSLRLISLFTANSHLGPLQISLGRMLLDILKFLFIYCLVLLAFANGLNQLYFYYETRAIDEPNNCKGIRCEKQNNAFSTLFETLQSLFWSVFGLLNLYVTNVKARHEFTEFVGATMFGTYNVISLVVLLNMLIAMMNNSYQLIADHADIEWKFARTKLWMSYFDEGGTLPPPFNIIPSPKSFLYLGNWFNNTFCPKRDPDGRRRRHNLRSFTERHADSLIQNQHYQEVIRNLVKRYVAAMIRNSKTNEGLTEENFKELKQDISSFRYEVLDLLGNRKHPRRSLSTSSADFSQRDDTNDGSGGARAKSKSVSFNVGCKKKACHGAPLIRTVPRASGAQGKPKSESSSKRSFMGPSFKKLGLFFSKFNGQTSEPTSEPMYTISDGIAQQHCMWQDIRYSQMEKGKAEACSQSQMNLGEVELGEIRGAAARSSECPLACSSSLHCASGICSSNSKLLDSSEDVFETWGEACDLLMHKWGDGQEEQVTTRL
Outline: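 Automated patch clamp (Syncropatch), one concentration in one well, >10 cells. At least one session across two assay plates. DMSO vehicle and a reference inhibitor run as controls on every plate. Result expressed as % inhibition.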

[2] = target: T2, Short transient receptor potential channel 5 (Mus musculus, UniProt Q9QX29); test: Inhibition of mouse TRPC5 expressed in Flp-In-T-Rex-HEK293 cells assessed as reduction in […]-induced channel current by automated patch clamp method; format: cell-based
T2 sequence (Q9QX29 whole entry): T1 sequence (whole entry)
Outline: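 Automated patch clamp (Syncropatch) with multiple concentrations in multiple wells. IC50 determined from these wells.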

[3] = Tmax in rat at 25 mg/kg, ip; format: ADME, organism-based; details: in vivo
Outline: (§1)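 Single intraperitoneal dose of 25 mg/kg in 5% DMSO, 10% Tween80, 85% PBS.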

[4] = AUC in rat at 25 mg/kg, ip; format: ADME, organism-based; details: in vivo; outline: as §1
[5] = Cmax in rat at 25 mg/kg, ip; format: ADME, organism-based; parameters: dose 25 mg/kg, route intraperitoneal; details: in vivo; outline: as §1

Row | SMILES | inhibition [1] | also measured
1 | c1ccc(Cn2c(NCc3cccs3)nc3ccccc32)cc1 | 150% | IC50 [2]: 6.26 µM
2 | CC(Nc1nc2ccccc2n1Cc1ccccc1)c1ccco1 (configuration not stated) | 91.4% | IC50 [2]: 4.44 µM
3 | c1ccc(Cn2c(NCc3nccs3)nc3ccccc32)cc1 | 42.5% | –
4 | c1ccc(Cn2c(NCc3cccnc3)nc3ccccc32)cc1 | 12% | –
5 | c1ccc(CNc2nc3ccccc3n2Cc2ccccc2)cc1 | 32.8% | –
6 | c1coc(CNc2nc3ccccc3n2CC2CCCO2)c1 (configuration not stated) | 65.2% | –
7 | CCCn1c(NCc2ccco2)nc2ccccc21 | 81.2% | IC50 [2]: 15.5 µM
8 | c1coc(CNc2nc3ccccc3n2CCN2CCOCC2)c1 | 34.4% | –
9 | c1coc(CNc2nc3ccccc3n2CC2CCCCC2)c1 | 61.6% | –
10 | c1ccc(Cn2c(NCc3ccccn3)nc3ccccc32)cc1 | -1.8% | –
11 | c1ccc(Cn2c(NCc3ccon3)nc3ccccc32)cc1 | 47% | –
12 | c1ccc(Cn2c(NCc3cnco3)nc3ccccc32)cc1 | 33.3% | –
13 | CC(Nc1nc2ccccc2n1Cc1ccccc1)c1nccs1 (configuration not stated) | 45% | –
14 | c1ccc(Cn2c(NCc3cc4ccccc4o3)nc3ccccc32)cc1 | 18% | –
15 | c1coc(CNc2nc3ccccc3n2CC2CCC2)c1 | 117% | –
16 | Cc1ncc(CNc2nc3ccccc3n2Cc2ccccc2)s1 | 35.7% | –
17 | c1ccc(Cn2c(NCc3ccncc3)nc3ccccc32)cc1 | 17.4% | –
18 | Cc1nnc(CNc2nc3ccccc3n2Cc2ccccc2)s1 | 30% | –
19 | Cc1nc2ccccc2n1Cc1ccccc1 | 19% | –
20 | CN(Cc1ccco1)c1nc2ccccc2n1Cc1ccccc1 | 41.7% | –
21 | O=C(Nc1nc2ccccc2n1Cc1ccccc1)c1ccco1 | 38.5% | –
22 | c1ccc(Cn2c(Nc3ccccc3)nc3ccccc32)cc1 | 18.9% | –
23 | Cc1ccoc1CNc1nc2ccccc2n1Cc1ccccc1 | 82.3% | IC50 [2]: 6.93 µM
24 | Fc1ccc(Cn2c(NCc3ccco3)nc3ccccc32)cc1 | – | IC50 [2]: 1.82 µM
25 | Cc1nc(CNc2nc3ccccc3n2Cc2ccccc2)no1 | 19.8% | –
26 | c1ccc(Cn2c(Nc3cccnc3)nc3ccccc32)cc1 | 19.9% | –

Continued, in another order:

Row | inhibition [1] | SMILES | also measured
27 | 19.1% | c1ccc(Cn2c(NCc3ncco3)nc3ccccc32)cc1 | –
28 | 61.9% | Fc1cccc(Cn2c(NCc3ccco3)nc3ccccc32)c1 | –
29 | 21.7% | Fc1ccc(Cn2c(NCc3ccco3)nc3cccnc32)cc1 | –
30 | 123% | Cc1cc2nc(NCc3ccco3)n(Cc3ccccc3)c2cc1C | IC50 [2]: 12.3 µM
31 | 91.1% | Brc1ccc(OCCn2c(NCc3ccco3)nc3ccccc32)cc1 | –
32 | 31.2% | c1ccc(Cn2c(NCc3ccco3)nc3cccnc32)cc1 | –
33 | 87% | Fc1ccc(Cn2c(NCc3ccco3)nc3ccccc32)c(F)c1 | IC50 [2]: 8.42 µM
34 | 2.6% | Clc1ccccc1Cn1c(NCc2ccco2)nc2ccccc21 | –
35 | 23.6% | Fc1ccc(Cn2c(NCc3ccco3)nc3ccccc32)c(Cl)c1 | –
36 | 70.2% | Clc1cccc(Cn2c(NCc3ccco3)nc3ccccc32)c1 | –
37 | 88.4% | COc1ccc(Cn2c(NCc3ccco3)nc3ccccc32)cc1F | IC50 [2]: 11.6 µM
38 | 28.2% | Clc1cc2nc(NCc3ccco3)n(Cc3ccccc3)c2cc1Cl | –
39 | 70.9% | Clc1ccc(Cn2c(NCc3ccco3)nc3ccccc32)cc1 | –
40 | 54.4% | Fc1ccccc1Cn1c(NCc2ccco2)nc2ccccc21 | –
41 | 94.6% | Cc1cccc(Cn2c(NCc3ccco3)nc3ccccc32)c1 | IC50 [2]: 4.8 µM
42 | 50.5% | N#Cc1ccc(Cn2c(NCc3ccco3)nc3ccccc32)cc1 | –
43 | 128% | Fc1cc(Cl)ccc1Cn1c(NCc2ccco2)nc2ccccc21 | IC50 [2]: 18.1 µM
44 | 100% | c1ccc(Cn2c(NCc3ccco3)nc3ccccc32)cc1 | Tmax [3]: 6.6 min; AUC [4]: 1130 ng·h/mL; Cmax [5]: 687 ng/mL; IC50 [2]: 4.06 µM
